These results are taken from ChEMBL document CHEMBL1770150, “Synthesis, biological evaluation and molecular modeling studies of quinolonyl diketo acid derivatives: new structural insight into the HIV-1 integrase inhibition” (Eur J Med Chem, 2011).

A value given as a limit tells only on which side of the number the result lay.

In data set [1] the target is T1, Human immunodeficiency virus type 1 integrase (Human immunodeficiency virus 1, UniProt Q7ZJM1). Description: Inhibition of HIV1 integrase strand transfer activity after 1 hr by gel based assay in presence of magnesium. An outline of the steps:
(§1)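 Buffer was 20 mM HEPES pH 7.5, 1 mM DTT, 10 mM MgCl2 and 10% DMSO, for 1 h at 37 °C. DNA was precipitated, phenol/chloroform-extracted and analysed on gel. IC50 was fitted from percent inhibition versus concentration, from duplicate experiments.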

The test system of data set [2] is Human immunodeficiency virus 1. Description: Antiviral activity against HIV1 NL4-3 infected in human TZM-bl cells assessed as inhibition of Tat protein-induced transactivation after 48 hrs by beta galactosidase assay. The class given is functional, organism-based. The conditions noted are these: Human immunodeficiency virus 1, NL4-3, TZM-bl. A digest of the protocol:
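TZM-bl cells were grown in DMEM at 37 °C with 5% CO2 and plated at 5000 cells/well. After 48 h the medium was replaced with compound dilutions (0.00128 to 4). Cells were infected with NL4-3 (100 ng p24) 4 h later. At 48 h post-infection, cells were lysed in PBS with 0.1% NP-40 and 5 mM MgCl2. β-galactosidase was read with chlorophenol red-galactopyranoside. EC50 came from dose-response curves.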

In data set [3] the target is T1, Human immunodeficiency virus type 1 integrase. Briefly: Inhibition of HIV1 integrase 3' processing activity after 1 hr by gel based assay in presence of magnesium. A digest of the protocol:
as §1

Data set [4] is described as follows: Cytotoxicity against human TZM-bl cells assessed as cell viability after 3 days by WST-1 assay. The data set is classed as cell-based. An outline of the steps:
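TZM-bl cells were seeded at 5000/well, and compound dilutions (100 to 0.032) were added 2 h later. Cells and compound were held 3 days at 37 °C in growth medium. Viability was measured by WST-1 cleavage, absorbance at […]. Cytotoxicity is the percent reduction in viable cells relative to drug-free control cultures.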

Data set [5] is described as follows: Selectivity index, ratio of CC50 for human TZM-bl cells to EC50 for HIV1 NL4-3. The class given is toxicity, cell-based. The conditions noted are these: read-out: Ratio CC50/EC50. An outline of the steps: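 Index was calculated as CC50/EC50, both determined in TZM-bl cells (WST-1 viability over 3 days; NL4-3 infection with β-galactosidase read-out).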

T1 sequence (Q7ZJM1 whole entry): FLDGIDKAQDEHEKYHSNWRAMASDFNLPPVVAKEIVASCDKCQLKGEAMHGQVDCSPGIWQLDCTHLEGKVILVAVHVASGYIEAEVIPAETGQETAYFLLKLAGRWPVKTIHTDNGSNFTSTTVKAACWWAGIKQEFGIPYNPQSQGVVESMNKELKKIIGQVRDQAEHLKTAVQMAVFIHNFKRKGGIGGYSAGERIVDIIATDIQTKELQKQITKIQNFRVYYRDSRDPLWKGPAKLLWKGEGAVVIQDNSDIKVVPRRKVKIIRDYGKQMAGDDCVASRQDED

Consider `O=C(O)/C(O)=C/C(=O)c1cn(Cc2ccc(F)cc2)c2ccc(OCc3ccc(F)cc3)cc2c1=O`, for which the IC50 in data set [1] worked out at 0.05 µM; in data set [3], 3 µM. In addition, the EC50 in data set [2] worked out at 1 µM. Besides, the CC50 at 72 h in data set [4] is more than 1000 µM. For the same compound, in data set [5], the selectivity ratio came to 1000.
The matching figures for `CCOC(=O)/C=C/c1ccc2c(c1)c(=O)c(C(=O)/C=C(\O)C(=O)OCC)cn2Cc1ccc(F)cc1`: more than 300 µM, more than 300 µM, more than 140 µM, more than 1000 µM and 7.
Turning to `O=C(O)/C(O)=C/C(=O)c1cn(Cc2ccc(F)cc2)c2ccc(Br)cc2c1=O`, the results for the IC50 in data set [1] and in data set [3] were 0.03 µM and 1.6 µM, respectively. Also, the EC50 in data set [2] was determined as 4 µM. The CC50 at 72 h in data set [4] was more than 1000 µM. The selectivity ratio in data set [5] stood at 250.
The matching figures for `O=C(O)/C=C/c1ccc2c(c1)c(=O)c(C(=O)/C=C(\O)C(=O)O)cn2Cc1ccc(F)cc1`: 0.03 µM, 8 µM, 5 µM, more than 1000 µM and 200.
On the same counts, the results for `CCOC(=O)/C(O)=C/C(=O)c1cn(Cc2ccc(F)cc2)c2ccc(OCc3ccc(F)cc3)cc2c1=O` are more than 300 µM, more than 300 µM, 13 µM, more than 1000 µM and 77.

Usually IC50 stands for the concentration needed to halve the response being measured. For orientation: EC50 means the concentration needed to bring the measured effect to its halfway point. Usually CC50 stands for the concentration giving 50% cytotoxicity.
